The results in this text go back to ChEMBL document CHEMBL2311343, “Investigations into the synthesis, radiofluorination and conjugation of a new [¹⁸F]fluorocyclobutyl prosthetic group and its in vitro stability using a tyrosine model system” (Bioorg Med Chem, 2013).

The nature of data set [1]: Metabolic stability in Han Wistar rat hepatocytes at 1 uM after 60 mins. The class given is ADME, cell-based, Hepatocyte. The note with it: read-out: Stability. A digest of the protocol:
(§1)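 Hepatocytes isolated from Han Wistar rat liver by two-step perfusion and Percoll purification; viability by trypan blue. Incubated at 0.5×10^6 viable cells/mL in Williams' medium E + 5% FCS with 1 µM compound, shaken continuously. Aliquots taken at 2–60 min and quenched with cold methanol, frozen overnight, centrifuged. Supernatant analysed by LC-MS/MS.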

The nature of data set [2]: Metabolic stability in Han Wistar rat hepatocytes at 1 uM after 30 mins. It counts as ADME, cell-based, Hepatocyte. The settings on record: read-out: Stability. In a few lines: as §1
Data set [3] is described as follows: Metabolic stability in Han Wistar rat hepatocytes at 1 uM after 45 mins. The class given is ADME, cell-based, Hepatocyte. The note with it: read-out: Stability. A digest of the protocol:
as §1

Data set [4] in a line: Metabolic stability in Han Wistar rat hepatocytes at 1 uM after 16 mins. The class given is ADME, cell-based, Hepatocyte. The settings on record: read-out: Stability. A digest of the protocol:
as §1

Data set [5] can be described thus: Metabolic stability in Han Wistar rat hepatocytes at 1 uM after 2 mins. It counts as ADME, cell-based, Hepatocyte. The note with it: read-out: Stability. A digest of the protocol:
as §1

Data set [6] can be described thus: Metabolic stability in Han Wistar rat hepatocytes at 1 uM after 8 mins. The class given is ADME, cell-based, Hepatocyte. The note with it: read-out: Stability. In a few lines:
as §1

The subject of data set [7] is NCI-H460. The data set can be described thus: Cellular uptake in human NCI-H460 cells assessed per 1-'5 cells at 0.2 MBq after 10 mins by gamma counting. The class given is ADME, cell-based. The settings on record: nci-h460, 10 min. In a few lines:
(§2)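 Sub-confluent cells seeded 1–2 days earlier (A549 and DU145 in DMEM + 10% FBS; NCI-H460 in DMEM/F-12 + 10% FBS). Washed with PBS, then incubated with 0.2 MBq radiotracer per well in PBS + 0.1% BSA (8% EtOH) at 37 °C, 5% CO2, for 10, 20, 30 and 60 min. Washed, lysed in 1 M NaOH and gamma-counted. Expressed as % applied dose per 10^5 cells, decay-corrected, in triplicate.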

A short description of data set [8]: (§3) Stability of the compound in rat plasma at 22 MBq/mL up to 120 mins. It counts as ADME, cell-free. The settings on record: read-out: Stability. In a few lines:
(§4)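 Radiotracer at 22 MBq/mL incubated in human or rat plasma at 37 °C; sampled at 0, 30, 60, 90 and 120 min. Proteins precipitated with MeOH and centrifuged. Supernatant analysed by radio-HPLC and by radio-TLC (BuOH/AcOH/H2O 12:3:5). Intact tracer expressed as % of the 0 min sample.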

Data set [9] relates to A549. Description: Cellular uptake in human A549 cells assessed per 1-'5 cells at 0.2 MBq after 10 mins by gamma counting. The settings on record: a549, 10 min. It counts as ADME, cell-based. A digest of the protocol:
as §2

Data set [10] relates to DU-145. Description: Cellular uptake in human DU145 cells assessed per 1-'5 cells at 0.2 MBq after 10 mins by gamma counting. It counts as ADME, cell-based. The settings on record: du-145, 10 min. In a few lines: as §2
The test system of data set [11] is A549. Description: Cellular uptake in human A549 cells at 0.2 MBq up to 60 mins by gamma counting in presence of L-3-FCBT. It counts as ADME, cell-based. The note with it: a549, 1 h.
Data set [12] concerns NCI-H460. Description: Cellular uptake in human NCI-H460 cells at 0.2 MBq up to 60 mins by gamma counting in presence of L-3-FCBT. The class given is ADME, cell-based. The note with it: nci-h460, 1 h.
A short description of data set [13]: Stability of the compound in human plasma at 22 MBq/mL up to 120 mins. The class given is ADME, cell-free. The note with it: read-out: Stability. A digest of the protocol:
as §4

Data set [14] concerns NCI-H460. The data set can be described thus: Cellular uptake in human NCI-H460 cells assessed per 1-'5 cells at 0.2 MBq after 60 mins by gamma counting. It counts as ADME, cell-based. The settings on record: nci-h460, 1 h. In a few lines: as §2
The subject of data set [15] is DU-145. Description: Cellular uptake in human DU145 cells assessed per 1-'5 cells at 0.2 MBq after 60 mins by gamma counting. The class given is ADME, cell-based. The note with it: du-145, 1 h. A digest of the protocol: as §2
Data set [16] relates to NCI-H460. Description: Cellular uptake in human NCI-H460 cells at 0.2 MBq up to 60 mins by gamma counting in presence of FET. It counts as ADME, cell-based. The settings on record: nci-h460, 1 h.
The subject of data set [17] is A549. The data set can be described thus: Cellular uptake in human A549 cells at 0.2 MBq up to 60 mins by gamma counting in presence of FET. It counts as ADME, cell-based. The note with it: a549, 1 h.
Data set [18] deals with DU-145. The data set can be described thus: Cellular uptake in human DU145 cells at 0.2 MBq up to 60 mins by gamma counting in presence of L-3-FCBT. The class given is ADME, cell-based. The note with it: du-145, 1 h.
The subject of data set [19] is A549. The data set can be described thus: Cellular uptake in human A549 cells assessed per 1-'5 cells at 0.2 MBq after 30 mins by gamma counting. It counts as ADME, cell-based. The note with it: a549, 0.5 h. A digest of the protocol:
as §2

The test system of data set [20] is NCI-H460. Description: Cellular uptake in human NCI-H460 cells at 0.2 MBq by gamma counting. It counts as ADME, cell-based. The settings on record: TDE = time-dependent effect. A digest of the protocol:
as §2

Data set [21] deals with DU-145. The data set can be described thus: Cellular uptake in human DU145 cells at 0.2 MBq by gamma counting. It counts as ADME, cell-based. The settings on record: TDE = time-dependent effect. In a few lines:
as §2

Data set [22] concerns A549. Description: Cellular uptake in human A549 cells at 0.2 MBq by gamma counting. The settings on record: TDE = time-dependent effect. It counts as ADME, cell-based. In a few lines:
as §2

Data set [23] deals with DU-145. Description: Cellular uptake in human DU145 cells at 0.2 MBq up to 60 mins by gamma counting in presence of FET. The note with it: du-145, 1 h. The class given is ADME, cell-based.
Another data set concerns Plasma. Described as §3. It counts as ADME, cell-free. The settings on record: 2 h. In a few lines: as §4
Data set [24] in a line: Stability of the compound in human plasma at 22 MBq/mL after 5 mins. The settings on record: read-out: Stability. The class given is ADME, cell-free.
A short description of data set [25]: Lipophilicity, log D of the compound. The class given is physicochemical. The note with it: octanol/water. In a few lines: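 Shake-flask logD, run manually in two vials. Compound (0.1 mg) in octanol saturated with 10 mM phosphate buffer pH 7.4, sonicated 3 min, shaken 4 min at 20 °C. Phases separated by centrifugation, then quantified by reversed-phase HPLC with UV at 254 nm by peak area.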

SMILES strings stand for the structures.

As for `N[C@@H](Cc1ccc(O[C@H]2C[C@@H](F)C2)cc1)C(=O)O`, the remaining at 1 h, 1 µM in [1] came out at 94%. In data set [2], the remaining at 0.5 h, 1 µM amounted to 97%. In addition, the remaining at 0.75 h, 1 µM in data set [3] worked out at 95%. Further, in [4], the remaining at 16 min, 1 µM is 98%. Moreover, the remaining at 2 min, 1 µM in data set [5] was 100%. Moreover, in [6], the remaining at 8 min, 1 µM is 99%.
Turning to `N[C@@H](Cc1ccc(O[C@H]2C[C@@H]([18F])C2)cc1)C(=O)O`, the Drug uptake was 0.7% in the data set with NCI-H460 [7]; 2.8% in the data set on A549 [9]; 0.7% with DU-145 [10]; “Not Active” in the data set on A549 [11]; “Not Active” in the data set with NCI-H460 [12]; 2.1% with NCI-H460 [14]. Moreover, the Drug uptake in the data set on DU-145 [15] was 2.1%; in the data set with NCI-H460 [16] it was “Not Active”; in the data set on A549 [17], “Not Active”; in the data set on DU-145 [18] it was “Not Active”; with A549 [19], 5.8%; with NCI-H460 [20] it was “tde”. The Drug uptake result is “tde” with DU-145 [21], “tde” in the data set with A549 [22] and “Not Active” in the data set on DU-145 [23]. Moreover, the remaining at 2 h, 22 MBq/mL in [8] and in data set [13] was more than 99.9% in each case.
For the compound `N[C@@H](Cc1ccc(OCC[18F])cc1)C(=O)O` [FLORETYROSINE F18], the Stability result in the data set on Plasma is on record as “Stable”. For the same compound, in data set [13], the remaining at 2 h, 22 MBq/mL worked out at 87%. Further, the remaining at 5 min, 22 MBq/mL in data set [24] worked out at 95%.
Turning to `N[C@@H](Cc1ccc(OCCF)cc1)C(=O)O` [O-(2-FLUOROETHYL)-L-TYROSINE], in [25], the logD (commonly the decadic logarithm of the distribution of all forms, ionised or not, between an organic phase and buffer at a given pH) was -1.51.
